Data: ChEMBL document CHEMBL5325438 (Eur J Med Chem, 2023)
The source made the active and inactive calls. Square brackets hold non-standard residues; d marks the D form. Peptide text beside a SMILES is read from it. * marks the point of attachment. Cav = NC(N)=NOCC[C@H](N)C(=O)O; Tle = CC(C)(C)[C@H](N)C(=O)O; X1 = C[C@@H](CCCCN)C(=O)*

Columns and labels:
[1] = test system: HepG2; assay: Cytotoxicity against human HepG2 cells assessed as reduction in cell viability at 100 uM incubated for 24 hrs by MTT assay relative to control; assay type: toxicity, cell-based; details: hepg2, 24 h
Method in brief: (§1)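 HepG2, MDA-MB-231 and HT-29 cells grown in DMEM/10% FBS with penicillin/streptomycin at 37 °C, 5% CO2. Exponential-phase cells seeded at 5000/well, left overnight, then exposed 24 h to peptide at 0.1–100 μM (from 1.0 mM PBS pH 7.4 stocks). Viability by MTT, as % of untreated control ± SD.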

[2] = test system: MDA-MB-231; assay: Cytotoxicity against human MDA-MB-231 cells assessed as reduction in cell viability at 100 uM incubated for 24 hrs by MTT assay relative to control; assay type: toxicity, cell-based; details: mda-mb-231, 24 h; method in brief: as §1
[3] = test system: HT-29; assay: Cytotoxicity against human HT-29 cells assessed as reduction in cell viability at 100 uM incubated for 24 hrs by MTT assay relative to control; assay type: toxicity, cell-based; details: ht-29, 24 h; method in brief: as §1
[4] = test system: HepG2; assay: Cytotoxicity against human HepG2 cells assessed as reduction in cell viability at 0.1 to 100 uM incubated for 24 hrs by MTT assay; assay type: toxicity, cell-based; details: hepg2, 24 h, dose 0.1-100 µM; method in brief: as §1
[5] = test system: MDA-MB-231; assay: Cytotoxicity against human MDA-MB-231 cells assessed as reduction in cell viability at 0.1 to 100 uM incubated for 24 hrs by MTT assay; assay type: toxicity, cell-based; details: mda-mb-231, 24 h, dose 0.1-100 µM; method in brief: as §1
[6] = test system: HT-29; assay: Cytotoxicity against human HT-29 cells assessed as reduction in cell viability at 0.1 to 100 uM incubated for 24 hrs by MTT assay; assay type: toxicity, cell-based; details: ht-29, 24 h, dose 0.1-100 µM; method in brief: as §1
[7] = Stability of compound in PBS buffer assessed as parent compound remaining at pH 2.0 incubated for 24 hrs by UV/Vis spectroscopic analysis; assay type: physicochemical; details: read-out: Stability
Method in brief: (§2)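 Peptide at 50 μM in PBS at pH 2.0 or 7.4, kept at 37 °C; short-term stability over 0–24 h followed by UV/Vis spectroscopy; % remaining reported.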

[8] = Stability of compound in PBS buffer assessed as parent compound remaining at pH 7.4 incubated for 24 hrs by UV/Vis spectroscopic analysis; assay type: physicochemical; details: read-out: Stability; method in brief: as §2
[9] = Stability of compound in PBS buffer assessed as parent compound remaining at pH 2.0 measured after 30 days by RP-HPLC/UV/Vis spectroscopic analysis; assay type: physicochemical; details: time 30 day, read-out: Stability
Method in brief: (§3)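 Peptide at 50 μM in PBS at pH 2.0 or 7.4, stored at room temperature and 37 °C for 30 days; % peptide remaining reported.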

[10] = Stability of compound in PBS buffer assessed as parent compound remaining at pH 7.4 measured after 30 days by RP-HPLC/UV/Vis spectroscopic analysis; assay type: physicochemical; details: time 30 day, read-out: Stability; method in brief: as §3
[11] = Permeability of compound in PBS buffer at pH 7.4 at 100 uM incubated for 4 hrs by PAMPA-BBB assay; assay type: ADME; details: read-out: permeability
Method in brief: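 PAMPA-BBB with peptide at 100 μM in PBS, donor and acceptor both pH 7.4, 4 h at room temperature. Effective permeability Pe (×10⁻⁶ cm/s) and −log Pe reported as mean ± SEM of three independent experiments.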

[12] = test system: Mus musculus; assay: (§4) Neuroprotective activity against MPTP-induced Parkinson's disease BALB/c albino mouse model assessed as restoration of step-through latency values at 10 mg/kg, ip preadministered with compound for 1 hrs followed by MPTP addition and measured 10 days after first MPTP addition by step-through passive avoidance test; assay type: functional, organism-based; details: time 241.0 hrs
Method in brief: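 Male BALB/c mice (8–10 weeks, 30–35 g), n = 5/group, were dosed i.p. once daily for 5 days with peptide (10 mg/kg), then MPTP (30 mg/kg) 60 min later; controls received saline or MPTP alone. On day 10, the latency to enter the dark compartment was recorded (cut-off 180 s). Data are mean ± SEM, analysed by one-way ANOVA/Dunnett versus saline and MPTP groups.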

[13] = Toxicity in MPTP-induced parkinsons's disease BALB/c albino mouse model assessed as body weight loss at 10 mg/kg, ip preadministered with compound for 1 hrs followed by MPTP-addition and measured 5 days after first MPTP addition; assay type: organism-based; details: in vivo, 121 h
Method in brief: (§5)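 Male BALB/c mice (n = 5/group) given peptide 10 mg/kg i.p. daily for 5 days, each dose followed 60 min later by MPTP 30 mg/kg i.p.; saline controls. Body weight recorded on days 1, 5 and 10.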

[14] = Toxicity in MPTP-induced parkinsons's disease BALB/c albino mouse model assessed as body weight loss at 10 mg/kg, ip preadministered with compound for 1 hrs followed by MPTP-addition and measured 10 days after first MPTP addition; assay type: organism-based; details: in vivo, 241 h; method in brief: as §5
[15] = test system: Mus musculus; assay: as §4, with “motor function by measuring increase in hanging time value” for “step-through latency values”, “hanging” for “step-through passive avoidance”, “test relative to control” for “test”; assay type: functional; details: time 241 hrs
Method in brief: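 Male BALB/c mice, 8–10 weeks old, 30–35 g, n = 5/group, trained 3 days on a horizontal wire (55 cm, 2.0 mm diameter, 37 cm high). Peptide 10 mg/kg i.p. daily for 5 days, with MPTP 30 mg/kg i.p. given 60 min later; saline controls. Hanging time tested on day 10; one-way ANOVA with Dunnett's test; mean ± SEM.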

[16] = test system: Mus musculus; assay: Neuroprotective activity against MPTP-induced neurotoxicity in BALB/c albino mouse model assessed as alleviation of MPTP-induced nigrostriatal dopaminergic neuronal damage by measuring increase in number of TH-postivie neurons in substantia nigra at 10 mg/kg, ip preadministered with compound for 1 hrs followed by MPTP addition and measured 11 days after first MPTP addition by immunohistological staining analysis (reference value: 66 +/- 1.41%); assay type: functional; details: time 265 hrs
Method in brief: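 Same dosing as the behavioural study (peptide 10 mg/kg i.p., then MPTP 30 mg/kg i.p. 60 min later, 5 days; n = 5). Brains taken on day 11, fixed in 10% paraformaldehyde (pH 7.4, 0.1 M phosphate) overnight at 4 °C and paraffin-embedded. Substantia nigra sections stained with rabbit anti-TH (1:500). TH-positive cells counted, as % of saline control; ANOVA/Dunnett.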

[17] = target: T1, Neurotensin receptor type 1 (Homo sapiens, UniProt P30989); assay: Binding affinity to human NTSR1 transfected in HEK293 cells assessed as inhibition constant incubated for 60 mins in the presence of [Leu3H]NT(8-13) by radioligand competition binding assay; assay type: cell-based
[18] = target: Neurotensin receptor type 2 (Homo sapiens, UniProt O95665); assay: Binding affinity to human NTSR2 transfected in HEK293 cells assessed as inhibition constant incubated for 60 mins in the presence of [Leu3H]NT(8-13) by radioligand competition binding assay; assay type: cell-based
Method in brief: (§6)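 IC50 from nonlinear regression, converted to Ki by Cheng–Prusoff; protein by Lowry. Means ± SEM of three (NTS1R) or four to five (NTS2R) experiments, each in triplicate. SI = Ki(NTS1R)/Ki(NTS2R).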

[19] = organism: Homo sapiens; assay: Selectivity index, ratio of Ki for human NTSR1 transfected in HEK293 cells in the presence of [Leu3H]NT(8-13) to Ki for human NTSR2 transfected in HEK293 cells in the presence of [Leu3H]NT(8-13); assay type: cell-based
Method in brief: as §6, with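 “Membranes from HEK293(T) cells transiently transfected with hNTS1R or hNTS2R; competition binding against [³H]NT(8–13). IC50” for “IC50”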

[20] = target: T1, Neurotensin receptor type 1; assay: Agonist activity at human NTSR1 expressed in HEK293 cells assessed as Galphaq-mediated modulation of IP production incubated for 90 mins by IP-one HTRF assay; assay type: functional, cell-based
[21] = target: T1, Neurotensin receptor type 1; assay: Agonist activity at human NTSR1 expressed in HEK293 cells assessed as Galphaq-mediated modulation of IP production by measuring maximal efficacy incubated for 90 mins by IP-one HTRF assay relative to full effect of (2S)-2-[[(2S,3S)-2-[[(2S)-2-[[(2S)-1-[(2S)-2-[[(2S)-2-amino-5-guanidino-pentanoyl]amino]-5-guanidino-pentanoyl]pyrrolidine-2-carbonyl]amino]-3-(4-hydroxyphenyl)propanoyl]amino]-3-methyl-pentanoyl]amino]-4-methyl-pentanoic acid; assay type: functional, cell-based; details: filed as agonist
[22] = target: T1, Neurotensin receptor type 1; assay: Binding affinity to human NTS1R assessed as dissociation constant

Chain of Neurotensin receptor type 2 (O95665 whole entry): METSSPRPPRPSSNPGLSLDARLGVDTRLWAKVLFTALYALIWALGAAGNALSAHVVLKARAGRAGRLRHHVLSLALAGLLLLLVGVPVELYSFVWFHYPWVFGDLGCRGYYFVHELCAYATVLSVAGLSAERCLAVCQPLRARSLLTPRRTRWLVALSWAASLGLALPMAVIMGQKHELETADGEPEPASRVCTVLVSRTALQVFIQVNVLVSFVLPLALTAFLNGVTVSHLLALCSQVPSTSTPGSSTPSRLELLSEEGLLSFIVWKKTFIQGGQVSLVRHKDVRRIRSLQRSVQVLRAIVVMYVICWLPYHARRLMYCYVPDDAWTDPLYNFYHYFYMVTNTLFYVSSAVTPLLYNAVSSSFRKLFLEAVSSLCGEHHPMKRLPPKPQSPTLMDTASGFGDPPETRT
T1 sequence (P30989 whole entry): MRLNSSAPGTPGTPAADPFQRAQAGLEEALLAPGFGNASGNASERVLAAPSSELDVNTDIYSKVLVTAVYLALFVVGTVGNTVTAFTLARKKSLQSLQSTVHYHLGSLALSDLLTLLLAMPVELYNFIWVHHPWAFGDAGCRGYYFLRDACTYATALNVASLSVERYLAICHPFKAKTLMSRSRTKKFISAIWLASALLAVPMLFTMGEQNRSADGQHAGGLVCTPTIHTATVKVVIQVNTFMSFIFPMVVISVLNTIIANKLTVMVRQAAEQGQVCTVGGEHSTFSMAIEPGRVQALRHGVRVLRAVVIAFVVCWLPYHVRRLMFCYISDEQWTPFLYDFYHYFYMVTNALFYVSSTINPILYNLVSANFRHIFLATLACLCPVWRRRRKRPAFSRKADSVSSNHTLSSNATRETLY

remaining at 24 h [7] [%] | remaining at 24 h [8] [%] | remaining at 720 h [9] [%] | remaining at 720 h [10] [%] | Papp at 4 h, 100 µM [11] [×10⁻⁶ cm/s] | Ki [17] [nM] | Ki [18] [nM] | EC50 [20] [nM] | Emax [21] [%] | SMILES | viability [1] [%] | viability [2] [%] | viability [3] [%] | Activity [4] | Activity [5] | Activity [6] | also measured
– | – | – | – | – | – | – | – | – | CC[C@H](C)[C@H](NC(=O)[C@H](Cc1ccc(O)cc1)NC(=O)[C@@H]1CCCN1C(=O)[C@H](CCON=C(N)N)NC(=O)[C@@H](N)CCON=C(N)N)C(=O)N[C@@H](CC(C)C)C(=O)O | – | – | – | Non-Toxic | Non-Toxic | Non-Toxic | –
100 | 100 | > 94 | > 95 | 0.89 | – | – | – | – | CC[C@H](C)[C@H](NC(=O)[C@H](Cc1ccc(O)cc1)NC(=O)[C@@H]1CCCN1C(=O)[C@H](CCON=C(N)N)NC(=O)[C@@H](N)CCCN=C(N)N)C(=O)N[C@@H](CC(C)C)C(=O)O | 99.8 | 97.7 | 88.9 | – | – | – | –
– | – | – | – | – | – | – | – | – | CC[C@H](C)[C@H](NC(=O)[C@H](Cc1ccc(O)cc1)NC(=O)[C@@H]1CCCN1C(=O)[C@H](CCCN=C(N)N)NC(=O)[C@@H](N)CCON=C(N)N)C(=O)N[C@@H](CC(C)C)C(=O)O | – | – | – | Non-Toxic | Non-Toxic | Non-Toxic | –
100 | 100 | > 97 | > 100 | 2.81 | 6.9 | 6.5 | 0.82 | 97 | CC[C@H](C)[C@H](NC(=O)[C@H](Cc1ccc(O)cc1)NC(=O)[C@@H]1CCCN1C(=O)[C@H](CCON=C(N)N)NC(=O)[C@@H](N)CCCCN)C(=O)N[C@@H](CC(C)C)C(=O)O (H-K[Cav]PYIL-OH) | 95.1 | 97.3 | 94.6 | – | – | – | Ratio Ki [19]: 1.06; Activity [12]: Active; Activity [13]: Toxic; Activity [14]: Non-Toxic; Activity [15]: 87%; Activity [16]: 90%
– | – | – | – | – | > 50000 | > 50000 | 3200 | 100 | CC[C@H](C)[C@H](NC(=O)[C@H](Cc1ccc(O)cc1)NC(=O)[C@@H]1CCCN1)C(=O)N[C@@H](CC(C)C)C(=O)O (H-PYIL-OH) | – | – | – | Non-Toxic | Non-Toxic | Non-Toxic | –
– | – | – | – | – | 15 | 14 | 0.85 | 99 | CC[C@H](C)[C@H](NC(=O)[C@H](Cc1ccc(O)cc1)NC(=O)[C@@H]1CCCN1C(=O)[C@H](CCCCN)NC(=O)[C@@H](N)CCON=C(N)N)C(=O)N[C@@H](CC(C)C)C(=O)O (H-[Cav]KPYIL-OH) | – | – | – | Non-Toxic | Non-Toxic | Non-Toxic | Ratio Ki [19]: 1.07
– | – | – | – | – | – | – | – | – | CC(C)C[C@H](NC(=O)[C@@H](NC(=O)[C@H](Cc1ccc(O)cc1)NC(=O)[C@@H]1CCCN1C(=O)[C@H](CCCNC(=N)N)NC(=O)[C@@H](C)CCCCN)C(C)(C)C)C(=O)O (X1-RPY[Tle]L-OH) | – | – | – | – | – | – | Kd [22]: 5.71 nM

SMILES | remaining at 24 h [7] [%] | remaining at 24 h [8] [%] | remaining at 720 h [9] [%] | remaining at 720 h [10] [%] | Papp at 4 h, 100 µM [11] [×10⁻⁶ cm/s] | Ki [17] [nM] | Ki [18] [nM] | EC50 [20] [nM] | Emax [21] [%] | viability [1] [%] | viability [2] [%] | viability [3] [%] | Activity [4] | Activity [5] | Activity [6] | also measured
CC[C@H](C)[C@H](NC(=O)[C@H](Cc1ccc(O)cc1)NC(=O)[C@@H]1CCCN1C(=O)[C@H](CCCNC(=N)N)NC(=O)[C@@H](N)CCCNC(=N)N)C(=O)N[C@@H](CC(C)C)C(=O)O | 100 | 100 | > 97 | 100 | 0.64 | – | – | – | – | 96 | 93.3 | 90.7 | Non-Toxic | Non-Toxic | Non-Toxic | Activity [12]: Active; Activity [13]: Toxic; Activity [14]: Non-Toxic; Activity [15]: 31%; Activity [16]: 77.5%
